20 sequences from the EternaBench riboswitch data can be followed below.

This data set concerns MS2 coat protein. The data set is described as follows: apparent Kd, MS2 coat protein; higher = weaker binding; RNA-MaP array; FMN 200 µM where present. The procedure, abridged:
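SNAP-549-labelled MS2 coat protein, doubled from 0.7 or 1.5 nM to 3 µM, was titrated over designs transcribed by stalled E. coli RNA polymerase on Illumina sequencing-chip clusters. Titrations were run without and then with constant ligand in 100 mM Tris-HCl pH 7.5, 80 mM KCl, 4 mM MgCl2, BSA, DTT, yeast tRNA and Tween-20. The apparent Kd is the median of filtered per-cluster fits to green signal normalised to red-channel RNA signal and control-cluster median Fmax.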

The mark [1] stands for this setting: designed as: OFF switch for flavin mononucleotide, no ligand.
The mark [2] stands for this setting: ligand present: flavin mononucleotide, designed as: OFF switch for flavin mononucleotide.
The mark [3] stands for this setting: designed as: ON switch for flavin mononucleotide, no ligand.
Setting [4] is: ligand present: flavin mononucleotide, designed as: ON switch for flavin mononucleotide.

Consider “GCGUCAGUUUCACAUGUAAUACAUGAGGAUCACCCAUGUUACUAGGAUAUGUAUUAGAAUUAUCAACAGAAGGAGUAAUGACGC”, for which the apparent Kd (usually the concentration giving half-maximal binding under the conditions of the assay) is 11.1 nM under setting [1] and 12.8 nM under setting [2].

Consider “GGCGAACAGGCUAACAUGAGGAUCACCCAUGUGGACUCAUGGUAGGAUAUGCUGUACUUUGUACAGCAGAAGGGCCGGUGAGCC”, for which the “apparent Kd” value reads like this: under setting [3], 54.4 nM; under setting [4], 315 nM.

For the sequence “CCACGAGACUAAGGAUAUGGAGUGUCAACAUAAAACAUGAGGAUCACCCAUGUAAAGAGUACGAUUCAGAAGGUAGAGACGUGG”, the “apparent Kd” value worked out at 38.3 nM under setting [3] and 23.7 nM under setting [4].

In the case of “AACGGGUGGGUAGGAUAUGGCUAUGUCUCAUUGCUAGAAGGACCAGCUGCUACAUGAGGAUCACCCAUGUCGUAGUGCAUCCAG”, the “apparent Kd” value by setting is: under setting [3], 88.2 nM; under setting [4], 13 nM.

“AAGCGAGGGACAGGAUAUGCGGCGGAACUCGCCGCAGAAGGGUCGACAUGAGGAUCACCCAUGUCCUUACGCUCCAAGUAGUGG”: the “apparent Kd” value by setting is: under setting [3], 131 nM; under setting [4], 425 nM.

On to “UGGUACUACGGAGGAUAUCAUGUAGAUACAUGAGGAUCACCCAUGUCGUACGAGAGUACGGAGAUUGAGAAGGCCGUAGUACCU”, for which the “apparent Kd” value was found to be 30.5 nM under setting [3] and 15.1 nM under setting [4].

Regarding “UUACCUCAUGAGAAGGACAUGAGGAUCACCCAUGUAGGAUAUCAUGGGUCAGUGGAAUUGAAUCUUCGGAUUCAAUAACUCUAC”, the “apparent Kd” value was 140 nM under setting [3] and 44 nM under setting [4].

On to “GGUGCACAUGAGAAGGCGAUCAUGAAACAUGAUCGAGGAUAUCAUGUAAACAUGAGGAUCACCCAUGUAUGGGAAAAGUGCACC”, for which the “apparent Kd” value by setting is: under setting [3], 114 nM; under setting [4], 10.9 nM.

As to “AUAUCUAUAUCAGGAUAUGGACAGGCCUGUCCGUAUUGAGACAGUAACAUGAGGAUCACCCAUGUCCAGAAGGGAUCGAUAUAU”, the “apparent Kd” value is, setting by setting: under setting [1], 38.6 nM; under setting [2], 41.8 nM.

“AAAGGACGAGGAUAUACAUGAGGAUCACCCAUGUAAGAAGCAUAAUAAAAUAACUUAUGUAGAAGGCGUCCAAA”: the “apparent Kd” value worked out at 20.5 nM under setting [1] and 84.4 nM under setting [2].

With “CUCUUGUAAGGAUAUGACUACAUAAAAAAAAAAAAAUGUAGUCAGAAGGUACAUGAGGAUCACCCAUGUACAAA”, the “apparent Kd” value is, setting by setting: under setting [1], 22.7 nM; under setting [2], 25.6 nM.

On to “GAGCGAAAGCUCAAUGUCGAUAGCAGAAGGACAUGAAUAACAUGAAUAACAUGAGGAUCACCCAUGUAGGAUAUGCUAUCGACU”, for which the “apparent Kd” value by setting is: under setting [1], 11.1 nM; under setting [2], 108 nM.

As for “GACUCGCGCACAGGAUAUCCACGUAGCGGACGUGGAGAAGGGUGACAUGAGGAUCACCCAUGUACGUGAGUCUAGAUCACUUCC”, the “apparent Kd” value was found to be 40.2 nM under setting [3] and 22.8 nM under setting [4].

Take “GCAUCACAUGAGGAUCACCCAUGUCUUCGGAGUCGAGGAUAUGGUCACUGUAAACAGUGGCCAGAAGGCGAGGUGC”: the “apparent Kd” value by setting is: under setting [3], 67.6 nM; under setting [4], 38.3 nM.

Consider “UUGCGGUAGGAGAAGGACAGAGGCGGAAACACAAACAUGAGGAUCACCCAUGUAGGAUAUCCUACCUAACGCGGAUCCCUCCAG”, for which the “apparent Kd” value by setting is: under setting [1], 11.1 nM; under setting [2], 34.6 nM.

In the case of “GGAUAGGACAGAGGAUAUACGUGCUAGAGAUACUAGCCAAAUUUCCUCACAUGAGGAUCACCCAUGUAGAAGGCUGUCCUAUCG”, the “apparent Kd” value by setting is: under setting [1], 6.86 nM; under setting [2], 84.5 nM.

For “AGUCGGCAUGAGAAGGGUUACAUGAGGAUCACCCAUGUGAUCAAAUCGUUAACAGGAUAUCAGGCGUCGGGCUUUGCCCGGAGG”, the “apparent Kd” value by setting is: under setting [1], 16.4 nM; under setting [2], 106 nM.

With “AAAAAAAAAAGGCAGGAUAUCUAAAAAAAAACAUGAGGAUCACCCAUGUAAAAAAAAAAAAAGUGGGAGAAGGGCCAAAAAAAAAA”, the “apparent Kd” value is, setting by setting: under setting [3], 35.9 nM; under setting [4], 18.1 nM.

Turning to “GCUCCUCGAGUUAGGAUAUGUCGGCUAUCUAAAUGAUAGAAGGGACAUGAGGAUCACCCAUGUCACGGGAUUGA”, the “apparent Kd” value runs as follows: under setting [1], 56.7 nM; under setting [2], 58.7 nM.

Turning to “UUACUACAUGAGGAUCACCCAUGUCAGGAUAUUGUCUAUACUUUGGAAUAUGUGUCGAUAAGAAGGGACUGUAU”, the “apparent Kd” value under setting [1] came to 19.9 nM and the “apparent Kd” value under setting [2] was 26.2 nM.
